From PMC9835613 (Chemosphere, 2022)
Several values for one entry are separate records, joined by “and”; a condition that tells them apart may be missing. Equal entries are not always repeated. Marks after values point to notes of the source that are not given here.

Experiments:
[1] = TCDD body burden and elimination in embryos, GC-HRMS; format: in vivo, zebrafish (Danio rerio); conditions: for body burden relative to the 50 ppt dose: 24 hpf; for Concentration of TCDD detected per embryo (body burden): 1 h at 4 hpf, mean; for half-life: zebrafish, whole embryo (pooled embryos), other: waterborne exposure
Method in brief: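 AB zebrafish embryos, screened at 3 hpf, exposed at 4 hpf (20 per 2 mL egg water) for 1 h to 50 ppt, 1 ppb or 10 ppb test compound (DMSO stock diluted 1:1000) or paired DMSO, then raised in fresh egg water at 28.5 °C. Dechorionated at 24 hpf. Pooled embryos (7 at 1 and 10 ppb) snap-frozen at 24, 48 and 72 hpf.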

zebrafish = test: Survival of embryos after TCDD exposure; format: in vivo, zebrafish (Danio rerio); conditions: TCDD-exposed groups at 72 hpf; control (DMSO) 96.4%, p = 0.49
zebrafish metabolome = test: Non-targeted LC-HRMS metabolomics of TCDD-exposed embryos; format: in vivo, zebrafish (Danio rerio); conditions: TCDD exposed vs DMSO
Method in brief: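 Embryos given a 1-h exposure at 4 hpf to 50 ppt or 10 ppb test compound, or matched DMSO, pooled (40 and 7 embryos respectively) at 24, 48 and 72 hpf. LC-HRMS used HILIC (25 °C) and C18 (60 °C) columns with 2 mM ammonium acetate/acetonitrile gradients, in negative and positive ion modes.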

[2] = ref Burkhard and Kuehl, 1986; cited from earlier work

Clc1cc2c(cc1Cl)Oc1cc(Cl)c(Cl)cc1O2 [TCDD, 2,3,7,8-tetrachlorodibenzo-p-dioxin]
body burden relative to the 50 ppt dose ([1]; 1 ppb exposure vs 50 ppt exposure): approximately 3 times
Concentration of TCDD detected per embryo (body burden) ([1]; 1 ppb waterborne exposure, 48 HPF): 12.7 pg/embryo
Concentration of TCDD detected per embryo (body burden) ([1]; 1 ppb waterborne exposure, 72 HPF): 4.30* pg/embryo
body burden relative to the 50 ppt dose ([1]; 10 ppb exposure vs 50 ppt exposure): approximately 4.45 times
Concentration of TCDD detected per embryo (body burden) ([1]; 10 ppb waterborne exposure, 24 HPF): 26.6 ± 1.2 pg/embryo and 38.0 ± 4.34 pg/embryo and 38.0* pg/embryo
Concentration of TCDD detected per embryo (body burden) ([1]; 10 ppb waterborne exposure, 48 HPF): 14.7 pg/embryo
Concentration of TCDD detected per embryo (body burden) ([1]; 10 ppb waterborne exposure, 72 HPF): 9.78* pg/embryo
Concentration of TCDD detected per embryo (body burden) ([1]; 50 ppt waterborne exposure, 48 HPF): 5.27 pg/embryo
Concentration of TCDD detected per embryo (body burden) ([1]; 50 ppt waterborne exposure, 72 HPF): 0.407 pg/embryo
half-life ([1]; 1 ppb): 32.7 h
half-life ([1]; 10 ppb): 10.7 h
average survival rate (zebrafish): 96.3%
upregulation of 3a, 7a-Dihydroxy-5b-cholestane (zebrafish metabolome; bile acid biosynthesis pathway): 1.01 fold
decrease of the dihydrotestosterone peak (zebrafish metabolome; every 24 h): 6.02 fold
downregulation of androsterone (zebrafish metabolome; every 24 h): 0.363 fold
upregulation of pregnenolone (zebrafish metabolome; every 24 h): 0.529 fold
downregulation of L-Glutamic acid (glutamate) (zebrafish metabolome; over time): 0.30 fold
downregulation of dopamine (zebrafish metabolome; over time): 0.66 fold
downregulation of gamma-aminobutyric acid (GABA) (zebrafish metabolome; over time): 0.32 fold
Kow [2]: 7.02
